The results in this text go back to ChEMBL document CHEMBL2146396, “Design, synthesis and evaluation of novel metalloproteinase inhibitors based on L-tyrosine scaffold” (Bioorg Med Chem, 2012).

Bounds are passed on as bounds.

Assay [1] deals with 72 kDa type IV collagenase (Homo sapiens, UniProt P08253). Description: Inhibition of MMP2 using BML-P125-9090 as substrate after 30 mins by microplate reader analysis. The essentials: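 Colorimetric kit assay. Enzyme and inhibitor were preincubated 30 min at 37 °C in assay buffer equilibrated to 37 °C. Substrate was then added to start the reaction. A412 was read continuously at 1 min intervals for 10 min. IC50 was derived from the readings.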
Chain of 72 kDa type IV collagenase (P08253 whole entry): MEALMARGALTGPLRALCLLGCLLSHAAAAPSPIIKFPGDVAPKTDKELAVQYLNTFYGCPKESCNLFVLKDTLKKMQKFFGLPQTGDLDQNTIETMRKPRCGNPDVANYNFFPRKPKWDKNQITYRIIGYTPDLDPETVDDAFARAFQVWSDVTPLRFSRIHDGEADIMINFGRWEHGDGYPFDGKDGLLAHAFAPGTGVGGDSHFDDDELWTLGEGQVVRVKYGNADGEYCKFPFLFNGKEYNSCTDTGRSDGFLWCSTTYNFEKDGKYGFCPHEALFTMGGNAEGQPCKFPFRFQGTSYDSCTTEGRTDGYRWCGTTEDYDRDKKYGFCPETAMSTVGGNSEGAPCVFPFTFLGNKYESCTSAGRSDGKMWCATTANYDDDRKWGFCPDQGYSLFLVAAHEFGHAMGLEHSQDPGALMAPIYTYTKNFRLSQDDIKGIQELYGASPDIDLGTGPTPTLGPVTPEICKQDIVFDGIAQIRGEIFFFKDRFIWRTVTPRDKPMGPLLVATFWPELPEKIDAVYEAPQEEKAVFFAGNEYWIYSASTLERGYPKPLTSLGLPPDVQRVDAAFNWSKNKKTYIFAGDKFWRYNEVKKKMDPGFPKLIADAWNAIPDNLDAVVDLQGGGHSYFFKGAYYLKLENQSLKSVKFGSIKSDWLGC

The next assay deals with T1, Histone deacetylase 8 (Homo sapiens, UniProt Q9BY41).
T1 sequence (Q9BY41 whole entry): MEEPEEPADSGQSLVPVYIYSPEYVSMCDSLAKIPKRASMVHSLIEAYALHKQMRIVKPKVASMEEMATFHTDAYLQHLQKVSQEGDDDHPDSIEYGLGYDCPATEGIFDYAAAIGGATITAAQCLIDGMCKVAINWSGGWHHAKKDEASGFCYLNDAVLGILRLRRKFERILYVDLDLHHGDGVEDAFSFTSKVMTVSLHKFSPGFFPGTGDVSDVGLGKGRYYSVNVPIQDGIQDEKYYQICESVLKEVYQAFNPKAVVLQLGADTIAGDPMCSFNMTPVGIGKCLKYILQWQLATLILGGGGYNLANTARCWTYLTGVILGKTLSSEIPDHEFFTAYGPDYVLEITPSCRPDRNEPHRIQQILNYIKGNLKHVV
Description: Inhibition of HDAC8 after 45 mins by microplate fluorometric analysis.

Turning to `COC(=O)[C@H](Cc1ccc(OCCc2ccccc2)cc1)NC(C)=O`, the IC50 in assay [1] amounted to 12.5 µM; against Histone deacetylase 8, 825 µM.

As to `CC(=O)N[C@@H](Cc1ccc(OCCc2ccccc2)cc1)C(=O)O`, the values for the IC50 (in assay [1]; at Histone deacetylase 8) were 0.75 µM and 121 µM, respectively.

As for `Cc1ccc(S(=O)(=O)N[C@@H](Cc2ccc(OCCc3ccccc3)cc2)C(=O)O)cc1`, the figures for the IC50 (in assay [1]; on Histone deacetylase 8) were 0.27 µM and over 1000 µM, respectively.

As for `COC(=O)[C@H](Cc1ccc(OCc2ccccc2)cc1)NS(=O)(=O)c1ccc(C)cc1`, the IC50 in assay [1] is 10.7 µM; against Histone deacetylase 8, over 1000 µM.

On to `COC(=O)[C@H](Cc1ccc(OCCc2ccccc2)cc1)NS(=O)(=O)c1ccc(C)cc1`, for which the IC50 turned out to be 6.3 µM in assay [1] and 962 µM at Histone deacetylase 8.

As to `O=C(N[C@@H](Cc1ccc(OCCc2ccccc2)cc1)C(=O)NO)c1ccccc1`, the IC50 in assay [1] came out at 0.9 µM; against Histone deacetylase 8, 27.8 µM.

On to `Cc1ccc(S(=O)(=O)N[C@@H](Cc2ccc(OCc3ccccc3)cc2)C(=O)O)cc1`, for which the IC50 stood at 2.5 µM in assay [1] and 505 µM against Histone deacetylase 8.

On to `CS(=O)(=O)N[C@@H](Cc1ccc(OCCc2ccccc2)cc1)C(=O)O`, for which the values for the IC50 (in assay [1]; at Histone deacetylase 8) were 0.12 µM and 102 µM, respectively.

On to `CS(=O)(=O)N[C@@H](Cc1ccc(OCc2ccccc2)cc1)C(=O)O`, for which the IC50 in assay [1] was determined as 1.4 µM; on Histone deacetylase 8 it was 47.2 µM.

For `COC(=O)[C@H](Cc1ccc(OCc2ccccc2)cc1)NC(=O)c1ccccc1`, the IC50 in assay [1] was 67.5 µM; on Histone deacetylase 8 it was over 1000 µM.

As for `COC(=O)[C@H](Cc1ccc(OCc2ccccc2)cc1)NC(=O)c1ccc(C)cc1`, the IC50 in assay [1] is 83.7 µM; at Histone deacetylase 8, over 1000 µM.

As for `COC(=O)[C@H](Cc1ccc(OCc2ccccc2)cc1)NC(C)=O`, the IC50 in assay [1] worked out at 27.6 µM; at Histone deacetylase 8, 872 µM.

Regarding `CS(=O)(=O)N[C@@H](Cc1ccc(OCc2ccccc2)cc1)C(=O)NO`, the IC50 in assay [1] stood at 0.067 µM; at Histone deacetylase 8, 3.6 µM.

For the molecule `COC(=O)[C@H](Cc1ccc(OCCc2ccccc2)cc1)NC(=O)c1ccccc1`, the IC50 in assay [1] was 74.6 µM; against Histone deacetylase 8 it was over 1000 µM.

Regarding `O=C(N[C@@H](Cc1ccc(OCc2ccccc2)cc1)C(=O)O)c1ccccc1`, the IC50 in assay [1] was determined as 9.8 µM; against Histone deacetylase 8 it was 111 µM.

In the case of `CC(=O)N[C@@H](Cc1ccc(OCc2ccccc2)cc1)C(=O)O`, the IC50 in assay [1] turned out to be 3 µM; at Histone deacetylase 8 it was 36.9 µM.

As to `Cc1ccc(C(=O)N[C@@H](Cc2ccc(OCCc3ccccc3)cc2)C(=O)NO)cc1`, the IC50 in assay [1] stood at 3.9 µM; against Histone deacetylase 8 it was 52.5 µM.

On to `Cc1ccc(S(=O)(=O)N[C@@H](Cc2ccc(OCc3ccccc3)cc2)C(=O)NO)cc1`, for which the IC50 in assay [1] was determined as 0.025 µM; against Histone deacetylase 8, 42.4 µM.

Take `COC(=O)[C@H](Cc1ccc(OCCc2ccccc2)cc1)NC(=O)c1ccc(C)cc1`: the IC50 in assay [1] is 85.5 µM; at Histone deacetylase 8 it was over 1000 µM.

On to `COC(=O)[C@H](Cc1ccc(OCCc2ccccc2)cc1)NS(C)(=O)=O`, for which the figures for the IC50 (in assay [1]; at Histone deacetylase 8) were 2.4 µM and over 1000 µM, respectively.

Turning to `Cc1ccc(S(=O)(=O)N[C@@H](Cc2ccc(OCCc3ccccc3)cc2)C(=O)NO)cc1`, the IC50 in assay [1] was 0.017 µM; on Histone deacetylase 8 it was 82.5 µM.

Turning to `Cc1ccc(C(=O)N[C@@H](Cc2ccc(OCCc3ccccc3)cc2)C(=O)O)cc1`, the IC50 in assay [1] was 4.5 µM; against Histone deacetylase 8 it was 386 µM.

In assay [1], `COc1ccc(S(=O)(=O)N(CC(=O)NO)CC(C)C)cc1` registered an IC50 of 0.014 µM.

As to `O=C(N[C@@H](Cc1ccc(OCCc2ccccc2)cc1)C(=O)O)c1ccccc1`, the IC50 in assay [1] was found to be 7.6 µM; against Histone deacetylase 8, 253 µM.

In the case of `Cc1ccc(C(=O)N[C@@H](Cc2ccc(OCc3ccccc3)cc2)C(=O)NO)cc1`, the IC50 came out at 0.46 µM in assay [1] and 30.7 µM at Histone deacetylase 8.

With `CC(=O)N[C@@H](Cc1ccc(OCCc2ccccc2)cc1)C(=O)NO`, the IC50 in assay [1] stood at 0.013 µM; against Histone deacetylase 8 it was 14.4 µM.

For the molecule `CC(=O)N[C@@H](Cc1ccc(OCc2ccccc2)cc1)C(=O)NO`, the IC50 in assay [1] was found to be 0.037 µM; against Histone deacetylase 8 it was 5.8 µM.

`O=C(N[C@@H](Cc1ccc(OCc2ccccc2)cc1)C(=O)NO)c1ccccc1`: the IC50 turned out to be 1.7 µM in assay [1] and 9.3 µM at Histone deacetylase 8.

As to `Cc1ccc(C(=O)N[C@@H](Cc2ccc(OCc3ccccc3)cc2)C(=O)O)cc1`, the IC50 is 8.1 µM in assay [1] and over 1000 µM against Histone deacetylase 8.

Regarding `CS(=O)(=O)N[C@@H](Cc1ccc(OCCc2ccccc2)cc1)C(=O)NO`, the IC50 was 0.029 µM in assay [1] and 9.5 µM against Histone deacetylase 8.

Take `COC(=O)[C@H](Cc1ccc(OCc2ccccc2)cc1)NS(C)(=O)=O`: the IC50 in assay [1] is 17.8 µM; against Histone deacetylase 8 it was 754 µM.

Broadly, the IC50 is the midpoint of a concentration-inhibition curve.
